# Results from paper PMC7883929 (Molecular Vision, 2021).
# Entries after “also recorded” stand apart in the source; their conditions may differ. Where two headings read alike, the source gives them in different places.
# What was measured:
# [1] = system: laser-induced glaucoma model in monkeys; conditions: at 6 h, cited from earlier work
# [2] = cited from earlier work
# [3] = system: hTM-80 cells; assay: Superoxide dismutase activity assay; format: cell-based, human; conditions: 100 µM, overnight/24 h
# [4] = system: normotensive rat eyes; assay: IOP measurement in normotensive Sprague Dawley rats; format: in vivo; conditions: Travoprost 0.004% single eye drop, 6 h time point only
# Procedure, shortened: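 Adult (10-week) female Sprague Dawley rats, n = 3/group, housed under dim light (90 lux) and dosed under a masked protocol. Each received a single 30 µl topical drop in PBS: saline vehicle, 0.004% travoprost positive control, or test compound. IOP was read by TonoLab rebound tonometry at 0, 3, 6, 24, 48 and 72 h. The contralateral eye served as control. Dosing was repeated three times per rat after 7-day washouts. Rank-sum test, mean ± SEM.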
smiles,measurement,setting,value
CC1(C)CC(O[N+](=O)[O-])CC(C)(C)N1[O] [4-nitro-TEMPOL],IOP lowering,[1]; dose 150 µg/eye drop,20%
"O=[N+]([O-])OCC(CO[N+](=O)[O-])O[N+](=O)[O-] [GTN, glyceryl trinitrate]",IOP lowering,[1]; dose 500 µg,13%
"O=C(CCC/C=C\C[C@@H]1[C@@H](CC[C@@H](O)CCc2ccccc2)[C@H](O)C[C@@H]1O)OCCCCO[N+](=O)[O-] [LBN, Latanoprostene bunod]",IOP-lowering ability,[2],−9.0 mm/Hg
"CC1(C)CC(N)CC(C)(C)N1[O] [SA-3, 4-amino TEMPOL]",SOD enzyme level (in words),[3],the effect was comparable to that of a standard SOD mimetic SA-3 compound
"[NH-]c1c[n+](N2CCOCC2)no1 [SIN-1, Linsidomine]",SOD enzyme level (in words),[3],did not increase the SOD enzyme; also recorded: did not increase the SOD level
CC(C)OC(=O)CCC/C=C\C[C@@H]1[C@@H](/C=C/[C@@H](O)COc2cccc(C(F)(F)F)c2)[C@H](O)C[C@@H]1O [Travoprost],IOP lowering,[4],14%
CC(C)OC(=O)CCC/C=C\C[C@@H]1[C@@H](CC[C@@H](O)CCc2ccccc2)[C@H](O)C[C@@H]1O [latanoprost],IOP-lowering ability,[2],−7.7 mm/Hg
